Measured values: ChEMBL document CHEMBL4007396, “New diphenylmethane derivatives as peroxisome proliferator-activated receptor alpha/gamma dual agonists endowed with anti-proliferative effects and mitochondrial activity” (Eur J Med Chem, 2017)
Calls of active or inactive are those of the source. No cut-off for these calls is given here.

Columns and labels:
[1] = biological target: T1, Peroxisome proliferator-activated receptor gamma (Homo sapiens) (UniProt P37231); test: Agonist activity at PPARgamma in human HT-29 cells assessed as upregulation of p21waf1/cip1 protein expression at 10 uM after 48 hrs by Western blot method; type: cell-based
T1 sequence (whole entry): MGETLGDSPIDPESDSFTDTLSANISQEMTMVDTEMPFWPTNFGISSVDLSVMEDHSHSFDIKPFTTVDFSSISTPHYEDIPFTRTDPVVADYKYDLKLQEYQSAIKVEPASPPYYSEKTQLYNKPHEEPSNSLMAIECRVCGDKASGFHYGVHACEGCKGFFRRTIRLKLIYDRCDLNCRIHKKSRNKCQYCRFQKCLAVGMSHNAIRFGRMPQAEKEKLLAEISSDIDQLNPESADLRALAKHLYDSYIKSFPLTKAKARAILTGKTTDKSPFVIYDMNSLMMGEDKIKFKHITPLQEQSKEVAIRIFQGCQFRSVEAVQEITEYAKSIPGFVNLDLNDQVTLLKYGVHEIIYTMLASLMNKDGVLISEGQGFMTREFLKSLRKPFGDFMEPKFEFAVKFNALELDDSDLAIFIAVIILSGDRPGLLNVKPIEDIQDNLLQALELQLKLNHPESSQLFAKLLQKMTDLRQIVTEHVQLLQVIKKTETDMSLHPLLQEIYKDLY
Method in brief: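 HT-29 or HEK293T cells in DMEM/10% FBS treated 48 h with 10 μM compound (DMSO vehicle, final below 0.1%). RIPA lysates (with protease inhibitors), 80 μg protein per lane immunoblotted for p21waf1/cip1 with β-actin loading control; densitometric p21/β-actin ratio, mean ± SD of at least three independent experiments.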

HT-29 [2] = test: Growth inhibition of human HT-29 cells assessed as cell vitality at 10 uM after 48 hrs by hemocytometry relative to control; type: functional; design: scale not given: the % may be the effect or the level left
Method in brief: (§1)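 Exponentially growing HT-29 colon adenocarcinoma cells (D-MEM, 10% FBS, 37 °C, 5% CO2) exposed to vehicle (DMSO, final <0.1%) or 1, 5 and 10 μM compound in 10% FBS medium for 24, 48 and 72 hs; cells washed, trypsinized and counted by Bürker hemocytometer, three counts per well. Viability relative to vehicle; mean ± SD of three independent experiments in duplicate.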

[3] = Growth inhibition of HEK293T cells assessed as cell vitality at 10 uM after 48 hrs by hemocytometry relative to control; type: cell-based, HEK-293T; details: human, read-out: Activity
Method in brief: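 HEK293T grown in DMEM with 10% FBS, penicillin-streptomycin and L-glutamine, exposed 48 h to 10 μM compound (DMSO under 0.1% final) alongside HT-29. Cells trypsinized and counted on a Bürker hemocytometer, three counts per well; viability relative to vehicle-treated cells; three independent experiments in duplicate, mean ± SD.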

[4] = biological target: T2, Peroxisome proliferator-activated receptor alpha (Homo sapiens, UniProt Q07869); test: Binding affinity to PPARalpha (unknown origin) assessed as kinetic dissociation constant by SPR assay
T2 sequence (Q07869 whole entry): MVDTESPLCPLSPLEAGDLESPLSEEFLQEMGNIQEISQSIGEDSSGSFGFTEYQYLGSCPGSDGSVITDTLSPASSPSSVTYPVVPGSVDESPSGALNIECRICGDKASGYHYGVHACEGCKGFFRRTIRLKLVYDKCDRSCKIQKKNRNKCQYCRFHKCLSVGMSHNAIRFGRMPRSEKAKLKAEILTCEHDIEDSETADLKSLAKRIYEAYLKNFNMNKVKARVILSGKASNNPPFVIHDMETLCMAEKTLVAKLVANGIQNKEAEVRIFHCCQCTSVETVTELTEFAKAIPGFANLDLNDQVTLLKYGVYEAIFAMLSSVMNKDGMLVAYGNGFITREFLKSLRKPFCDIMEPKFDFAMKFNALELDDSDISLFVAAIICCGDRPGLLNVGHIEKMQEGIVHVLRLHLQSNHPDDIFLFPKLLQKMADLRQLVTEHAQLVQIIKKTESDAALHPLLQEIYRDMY

HT-29 [5] = test: Growth inhibition of human HT-29 cells assessed as cell vitality at 5 uM up to 72 hrs by hemocytometry relative to control; type: functional; design: scale not given: the % may be the effect or the level left; method in brief: as §1
HT-29 [6] = test: Growth inhibition of human HT-29 cells assessed as cell vitality at 5 to 10 uM up to 72 hrs by hemocytometry relative to control; type: functional; design: scale not given: the % may be the effect or the level left; method in brief: as §1

Compound	Activity [1]	Activity (HT-29 [2])	viability at 48 h, 10 µM [3]	Kd [4]	Activity (HT-29 [5])	Activity (HT-29 [6])
C[C@H](Oc1ccc(Cc2ccc(OCc3coc(-c4ccccc4)n3)cc2)cc1)C(=O)O	Active	40%	75%	0.016 s⁻¹	45%	–
C[C@@H](Oc1ccc(Cc2ccc(OCc3coc(-c4ccccc4)n3)cc2)cc1)C(=O)O	Active	–	–	0.025 s⁻¹	–	40 - 60%
